Columns and labels:
[1] = tested on: J774; test: Concentration that inhibits the cell division by 50% after 72 h; type: functional; details: Mus musculus, J774, 72 h; read-out: ED50 (the source's name)
Outline: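 J774.2 murine macrophage-like cells (3×10^5 per 60-mm plate) incubated with a range of compound concentrations; viable cell number counted by Coulter counter after 72 h. ED50 taken as the concentration inhibiting cell division by 50%. Compounds dissolved in DMSO, final DMSO at most 0.2%.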

[2] = Relative initial slope of the compound; type: functional
Outline: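 Calf brain microtubule protein, purified by two cycles of temperature-dependent assembly-disassembly. Assembly ran in 0.1 M MES, 1 mM EGTA, MgCl2 and 3 M glycerol, pH 6.6, at 35 °C and was followed by turbidity at 350 nm. Assembly extent and initial slope were expressed relative to taxol. DMSO vehicle was at most 1% final.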

[3] = tested on: Tubulin (Bos taurus); test: Effect of compound on assembly property of microtubule protein. 1.5 mg/mL MTP + 15 uM compound

CC(=O)O[C@H]1C(=O)[C@@]2(C)[C@H]([C@H](OC(=O)c3ccccc3)[C@]3(O)C[C@H](OC(=O)[C@H](O)[C@@H](NC(=O)c4ccc(N=[N+]=[N-])cc4)c4ccccc4)C(C)=C1C3(C)C)[C@]1(OC(C)=O)CO[C@@H]1C[C@@H]2O
EC50 [1]: 280 nM
Relative initial slope [2]: 84

CC(=O)O[C@H]1C(=O)[C@@]2(C)[C@H]([C@H](OC(=O)c3ccccc3)[C@]3(O)C[C@H](OC(=O)[C@H](O)C(NC(=O)c4ccc(C(=O)c5ccccc5)cc4)c4ccccc4)C(C)=C1C3(C)C)[C@]1(OC(C)=O)CO[C@@H]1C[C@@H]2O (stereo not given in full)
EC50 [1]: 1500 nM
Relative initial slope [2]: 15
Assembly [3]: 39%

Nc1nc2c(ncn2[C@@H]2O[C@H](COP(=O)(O)OP(=O)(O)OP(=O)(O)O)[C@@H](O)[C@H]2O)c(=O)[nH]1 [GUANOSINE TRIPHOSPHATE]
Relative initial slope [2]: 65
Assembly [3]: 70%

CC(=O)O[C@H]1C(=O)[C@@]2(C)[C@H]([C@H](OC(=O)c3ccccc3)[C@]3(O)C[C@H](OC(=O)[C@H](O)[C@@H](NC(=O)c4ccccc4)c4ccccc4)C(C)=C1C3(C)C)[C@]1(OC(C)=O)CO[C@@H]1C[C@@H]2O [PACLITAXEL]
EC50 [1]: 90 nM
Relative initial slope [2]: 100
Assembly [3]: 100%
